Experimental findings from ChEMBL document CHEMBL4396879, “Conjugation of Short Peptides to Dibenzodiazepinone-Type Muscarinic Acetylcholine Receptor Ligands Determines M2R Selectivity” (J Med Chem, 2019) are described below.

Common to all, as to assay type: cell-based
Assay [1] deals with Muscarinic acetylcholine receptors; M1 & M2 (Homo sapiens) (UniProt P11229+P08172). Kind of assay: Selectivity ratio of Ki for human muscarinic M1 receptor expressed in CHO-K9 cells to Ki for human muscarinic M2 receptor expressed in CHO-K9 cells. In short, it runs like this:
(§1)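 Ratio of mean Ki values. Each Ki came from an individual [3H]NMS competition experiment at the given CHO-hMxR subtype, converting IC50 to Ki by Cheng-Prusoff before averaging.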

Assay [2] has as its target Muscarinic acetylcholine receptors; M2 & M3 (Homo sapiens) (UniProt P20309+P08172). The experiment in a line: Selectivity ratio of Ki for human muscarinic M3 receptor expressed in CHO-K9 cells to Ki for human muscarinic M2 receptor expressed in CHO-K9 cells. The essentials: as §1
For assay [3], the target named is Muscarinic acetylcholine receptor M2 and M4 (Homo sapiens) (UniProt P08173+P08172). Kind of assay: Selectivity ratio of Ki for human muscarinic M4 receptor expressed in CHO-K9 cells to Ki for human muscarinic M2 receptor expressed in CHO-K9 cells. The essentials:
as §1

Assay [4] deals with T1, Muscarinic acetylcholine receptor M4 (Homo sapiens, UniProt P08173).
T1 sequence (P08173 whole entry): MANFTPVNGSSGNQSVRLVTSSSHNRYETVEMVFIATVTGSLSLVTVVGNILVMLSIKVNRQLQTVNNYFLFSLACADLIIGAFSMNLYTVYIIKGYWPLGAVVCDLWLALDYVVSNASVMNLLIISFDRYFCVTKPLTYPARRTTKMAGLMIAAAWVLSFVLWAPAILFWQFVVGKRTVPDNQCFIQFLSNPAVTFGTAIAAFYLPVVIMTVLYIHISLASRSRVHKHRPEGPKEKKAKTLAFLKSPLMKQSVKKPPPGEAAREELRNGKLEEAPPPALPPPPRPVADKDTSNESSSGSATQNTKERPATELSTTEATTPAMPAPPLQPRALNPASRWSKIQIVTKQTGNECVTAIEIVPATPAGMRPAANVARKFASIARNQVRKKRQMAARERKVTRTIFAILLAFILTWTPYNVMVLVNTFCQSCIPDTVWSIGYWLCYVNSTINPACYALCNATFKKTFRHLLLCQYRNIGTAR
Kind of assay: Displacement of [3H]-NMS from human muscarinic M4 receptor expressed in CHO-K9 cells after 3 hrs by microbeta2 scintillation counting method. In short, it runs like this:
(§2)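 [3H]NMS competition binding on intact CHO-hMxR cells in L15 medium with 1% BSA, 3 h at 22 ± 1 °C with gentle shaking. [3H]NMS was 0.2 nM (M1, M2, M3), 0.1 nM (M4) or 0.3 nM (M5). […] Cells were lysed in urea/acetic acid/Triton and counted by liquid scintillation. Ki from Cheng-Prusoff. Triplicates, ≥3 experiments.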
In general terms: Loss of bound radioactivity is the signal in a displacement assay; it reports binding, not function.

In assay [5] the target is Muscarinic acetylcholine receptor M3 (Homo sapiens, UniProt P20309). The experiment in a line: Displacement of [3H]-NMS from human muscarinic M3 receptor expressed in CHO-K9 cells after 3 hrs by microbeta2 scintillation counting method. The essentials:
as §2

Assay [6] addresses T2, Muscarinic acetylcholine receptor M5 (Homo sapiens, UniProt P08912).
T2 sequence (P08912 whole entry): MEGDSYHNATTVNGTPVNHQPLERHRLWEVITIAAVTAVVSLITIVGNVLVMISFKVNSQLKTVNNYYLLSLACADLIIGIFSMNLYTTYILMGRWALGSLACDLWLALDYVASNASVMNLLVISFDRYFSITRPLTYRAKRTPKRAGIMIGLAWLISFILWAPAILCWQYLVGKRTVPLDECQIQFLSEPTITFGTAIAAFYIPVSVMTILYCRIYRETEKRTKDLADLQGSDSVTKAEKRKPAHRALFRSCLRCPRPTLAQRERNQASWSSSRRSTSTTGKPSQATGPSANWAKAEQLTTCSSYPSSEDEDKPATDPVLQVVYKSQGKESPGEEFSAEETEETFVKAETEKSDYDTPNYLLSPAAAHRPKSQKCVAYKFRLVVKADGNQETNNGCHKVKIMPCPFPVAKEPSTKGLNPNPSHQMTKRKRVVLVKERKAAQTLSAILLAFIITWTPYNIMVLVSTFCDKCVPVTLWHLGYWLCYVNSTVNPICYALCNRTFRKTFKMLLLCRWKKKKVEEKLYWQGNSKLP
Kind of assay: Displacement of [3H]-NMS from human muscarinic M5 receptor expressed in CHO-K9 cells after 3 hrs by microbeta2 scintillation counting method. In short, it runs like this: as §2

For assay [7], the target named is Muscarinic acetylcholine receptor M2 and M5 (Homo sapiens) (UniProt P08172+P08912). The experiment in a line: Selectivity ratio of Ki for human muscarinic M5 receptor expressed in CHO-K9 cells to Ki for human muscarinic M2 receptor expressed in CHO-K9 cells. In short, it runs like this:
as §1

The target of assay [8] is T3, Muscarinic acetylcholine receptor M2 (Homo sapiens, UniProt P08172).
T3 sequence (P08172 whole entry): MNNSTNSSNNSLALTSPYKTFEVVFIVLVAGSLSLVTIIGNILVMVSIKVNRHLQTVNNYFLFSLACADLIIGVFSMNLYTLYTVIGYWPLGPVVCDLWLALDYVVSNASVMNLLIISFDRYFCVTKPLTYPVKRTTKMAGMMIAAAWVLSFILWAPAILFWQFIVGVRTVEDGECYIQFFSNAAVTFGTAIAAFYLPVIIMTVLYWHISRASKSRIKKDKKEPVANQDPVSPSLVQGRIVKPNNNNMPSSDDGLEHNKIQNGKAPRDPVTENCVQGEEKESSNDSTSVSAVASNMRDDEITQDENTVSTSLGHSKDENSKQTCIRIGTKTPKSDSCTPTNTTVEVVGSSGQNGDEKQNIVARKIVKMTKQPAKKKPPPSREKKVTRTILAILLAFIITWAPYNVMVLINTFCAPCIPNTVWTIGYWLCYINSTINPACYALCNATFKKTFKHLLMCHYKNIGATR
Kind of assay: Displacement of [3H]-NMS from human muscarinic M2 receptor expressed in CHO-K9 cells after 3 hrs by microbeta2 scintillation counting method. In short, it runs like this: as §2

The target of assay [9] is T4, Muscarinic acetylcholine receptor M1 (Homo sapiens, UniProt P11229).
T4 sequence (P11229 whole entry): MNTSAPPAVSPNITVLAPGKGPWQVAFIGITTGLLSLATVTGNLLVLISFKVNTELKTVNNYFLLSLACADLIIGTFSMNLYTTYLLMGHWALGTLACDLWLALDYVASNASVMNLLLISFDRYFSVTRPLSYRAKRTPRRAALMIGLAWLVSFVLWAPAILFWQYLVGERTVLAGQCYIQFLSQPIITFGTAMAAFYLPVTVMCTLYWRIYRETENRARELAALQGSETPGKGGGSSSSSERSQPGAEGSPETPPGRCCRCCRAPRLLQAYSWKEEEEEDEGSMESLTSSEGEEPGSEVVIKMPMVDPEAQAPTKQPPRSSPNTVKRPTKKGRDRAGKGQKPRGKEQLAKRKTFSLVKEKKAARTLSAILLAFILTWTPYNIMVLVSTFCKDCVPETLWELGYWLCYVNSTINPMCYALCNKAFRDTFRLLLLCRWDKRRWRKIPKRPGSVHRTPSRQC
Kind of assay: Displacement of [3H]-NMS from human muscarinic M1 receptor expressed in CHO-K9 cells after 3 hrs by microbeta2 scintillation counting method. In short, it runs like this: as §2

Chain of Muscarinic acetylcholine receptor M3 (P20309 whole entry): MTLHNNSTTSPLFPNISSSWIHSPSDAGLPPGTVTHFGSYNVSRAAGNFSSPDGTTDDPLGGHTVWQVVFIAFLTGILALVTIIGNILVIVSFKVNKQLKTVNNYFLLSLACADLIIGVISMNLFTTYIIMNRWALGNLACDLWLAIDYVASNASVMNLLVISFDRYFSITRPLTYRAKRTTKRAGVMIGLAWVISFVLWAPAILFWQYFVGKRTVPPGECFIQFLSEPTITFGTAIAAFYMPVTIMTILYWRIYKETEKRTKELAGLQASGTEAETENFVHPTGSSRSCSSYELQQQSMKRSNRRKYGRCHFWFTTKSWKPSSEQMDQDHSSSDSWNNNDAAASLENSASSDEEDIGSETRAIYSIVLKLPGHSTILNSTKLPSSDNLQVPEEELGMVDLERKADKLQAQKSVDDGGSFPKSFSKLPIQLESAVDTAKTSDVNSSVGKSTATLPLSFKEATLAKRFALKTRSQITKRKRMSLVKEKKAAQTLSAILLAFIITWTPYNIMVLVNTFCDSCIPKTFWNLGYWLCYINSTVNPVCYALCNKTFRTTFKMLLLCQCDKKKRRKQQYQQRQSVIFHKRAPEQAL
Chain of Muscarinic acetylcholine receptors; M2 & M3 (Homo sapiens) (P20309 whole entry, looked up, one chain of several): as the sequence (P20309 whole entry) above

Turning to `CC(=O)N[C@@H](CCCNC(=N)N)C(=O)N[C@@H](CCCCN)C(=O)NCCCCC1CCN(CC(=O)N2c3ccccc3NC(=O)c3ccccc32)CC1`, the Ratio Ki was 6.5 in assay [1], 400 in assay [2], 17 in assay [3] and 39 in assay [7]. For the same molecule, the Ki in [4] was 257 nM; in assay [5], 5500 nM; in assay [6] it was 501 nM; in [8], 12 nM; in assay [9] it was 95.5 nM.

As for `CC(=O)N[C@@H](CCC(N)=O)C(=O)N[C@@H](C)C(=O)N[C@@H](CC(C)C)C(=O)NCCN1CCN(CCCCC2CCN(CC(=O)N3c4ccccc4NC(=O)c4ccccc43)CC2)CC1`, the Ratio Ki in [1] amounted to 8.4; in assay [2], 440; in assay [3] it was 11; in assay [7], 710. Moreover, the Ki in assay [4] is 3.55 nM; in [5], 151 nM; in assay [6], 240 nM; in assay [8], 0.355 nM; in [9] it was 2.95 nM.

For the molecule `CC(=O)N[C@@H](Cc1ccc(O)cc1)C(=O)N[C@@H](C)C(=O)N[C@@H](CCCCN)C(=O)NCCN1CCN(CCCCC2CCN(CC(=O)N3c4ccccc4NC(=O)c4ccccc43)CC2)CC1`, the Ratio Ki was found to be 22 in [1], 290 in assay [2], 28 in assay [3] and 260 in [7]. The Ki in assay [4] is 3.24 nM; in assay [5], 28.2 nM; in assay [6], 29.5 nM; in [8] it was 0.115 nM; in [9], 2.34 nM.

As to `N=C(N)NCCC[C@H](N)C(=O)NCCCCC1CCN(CC(=O)N2c3ccccc3NC(=O)c3ccccc32)CC1`, the Ratio Ki in assay [1] was found to be 18; in assay [2], 260; in assay [3], 9.8; in [7], 410. The Ki in assay [4] was 56.2 nM; in assay [5], 1260 nM; in assay [6] it was 2400 nM; in assay [8] it was 5.37 nM; in assay [9] it was 107 nM.

As to `CC(=O)N[C@@H](CCCCN)C(=O)N[C@@H](CCCNC(=N)N)C(=O)NCC(=O)NCCCCC1CCN(CC(=O)N2c3ccccc3NC(=O)c3ccccc32)CC1`, the Ratio Ki in assay [1] was 8.2; in assay [2] it was 180; in assay [3], 6.9; in [7], 49. The Ki was 27.5 nM in assay [4]; 646 nM in assay [5]; 200 nM in assay [6]; 4.17 nM in [8]; 32.4 nM in assay [9].

`CC(=O)N[C@@H](CCCNC(=N)N)C(=O)N[C@@H](CCCNC(=N)N)C(=O)NCCCCC1CCN(CC(=O)N2c3ccccc3NC(=O)c3ccccc32)CC1`: the Ratio Ki in assay [1] worked out at 12; in assay [2], 710; in assay [3], 19; in [7] it was 97. The Ki was 29.5 nM in assay [4]; 955 nM in assay [5]; 162 nM in assay [6]; 1.7 nM in assay [8]; 20 nM in assay [9].

With `CC(=O)N[C@@H](Cc1ccc(O)cc1)C(=O)N[C@@H](CCCCN)C(=O)NCCN1CCN(CCCCC2CCN(CC(=O)N3c4ccccc4NC(=O)c4ccccc43)CC2)CC1`, the Ratio Ki was 32 in assay [1], 220 in [2], 13 in [3] and 1900 in assay [7]. Further, the Ki in [4] was 0.912 nM; in assay [5] it was 16.2 nM; in [6], 141 nM; in assay [8], 0.0794 nM; in [9] it was 2.14 nM.

Turning to `CC(=O)N[C@@H](C)C(=O)N[C@@H](C)C(=O)NCCN1CCN(CCCCC2CCN(CC(=O)N3c4ccccc4NC(=O)c4ccccc43)CC2)CC1`, the Ratio Ki in assay [1] was 7.5; in assay [2], 370; in assay [3] it was 7.5; in assay [7], 1100. In addition, the Ki in [4] was 2.45 nM; in [5], 155 nM; in assay [6], 457 nM; in assay [8], 0.427 nM; in [9] it was 3.16 nM.

Consider `CC(=O)N[C@@H](Cc1c[nH]c2ccccc12)C(=O)N[C@@H](Cc1ccc(O)cc1)C(=O)NCCCCC1CCN(CC(=O)N2c3ccccc3NC(=O)c3ccccc32)CC1`, for which the Ratio Ki came out at 5 in [1], 46 in [2], 2.8 in assay [3] and 1.8 in assay [7]. Also, the Ki in assay [4] is 93.3 nM; in assay [5] it was 1580 nM; in assay [6] it was 58.9 nM; in assay [8] it was 33.1 nM; in assay [9], 155 nM.

Consider `CCC(=O)NCCCCC1CCN(CC(=O)N2c3ccccc3NC(=O)c3ccccc32)CC1`, for which the Ratio Ki in assay [1] was 1.1; in [2], 69; in [3], 2.7; in [7], 98. In addition, the Ki in assay [4] is 209 nM; in [5], 5370 nM; in assay [6], 7080 nM; in [8] it was 79.4 nM; in [9], 85.1 nM.

On to `CC(=O)N[C@@H](Cc1ccc(O)cc1)C(=O)N[C@@H](C)C(=O)N[C@@H](CCCCN)C(=O)NCCCCC1CCN(CC(=O)N2c3ccccc3NC(=O)c3ccccc32)CC1`, for which the Ratio Ki amounted to 19 in [1], 550 in [2], 5.9 in [3] and 23 in assay [7]. The Ki in assay [4] is 57.5 nM; in [5], 5010 nM; in assay [6], 209 nM; in [8], 9.33 nM; in assay [9], 178 nM.

For orientation: Ki means a dissociation constant, usually derived from enzyme kinetics or from competition with a known ligand. A higher Ki goes with a looser hold on the target.
